Hits are enriched below; roughly 5.8% of the tested compounds scored in any of these assays.
GASC1 inh = blocks human GASC-1 (KDM4C) demethylase activity | GST-KDM4C 2-372, H3K9me3 peptide, LANCE TR-FRET | inhibition, % at 12.5 µM | 96,000 compounds, 0.15% hits | AID 720574;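 active = mean replicate inhibition above about 25%, with at least 55% of replicates also reaching it, limit read from the data, passing the limit was not always enough; inconclusive = only one of those two conditions met; inactive = neither condition met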
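System: N-terminal GST-fused human GASC-1 (KDM4C) fragment, residues 2-372 / Amount: 10 nM GST-KDM4C in enzyme reaction / Also added: H3K9me3 peptide with Fe(II)/2OG / Times: 30 min demethylation and 1 h detection at room temperature / Signal: LANCE TR-FRET / Read-out basis: Fall in 671/618 emission ratio as inhibition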
IDH1 mut inh = inhibitors of human IDH1 R132H | O75874 | IDH1 R132H reductase, diaphorase/resazurin fluorescence, 60 min | inhibition, % at 10 µM | 70,000 compounds, 0.18% hits; in the data active = inhibition above about 34%; inconclusive = no clear call, values can overlap the other calls; inactive = below about 11%;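 note: 0% = DMSO and 100% = no enzyme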
Target sequence (O75874 whole entry R132H): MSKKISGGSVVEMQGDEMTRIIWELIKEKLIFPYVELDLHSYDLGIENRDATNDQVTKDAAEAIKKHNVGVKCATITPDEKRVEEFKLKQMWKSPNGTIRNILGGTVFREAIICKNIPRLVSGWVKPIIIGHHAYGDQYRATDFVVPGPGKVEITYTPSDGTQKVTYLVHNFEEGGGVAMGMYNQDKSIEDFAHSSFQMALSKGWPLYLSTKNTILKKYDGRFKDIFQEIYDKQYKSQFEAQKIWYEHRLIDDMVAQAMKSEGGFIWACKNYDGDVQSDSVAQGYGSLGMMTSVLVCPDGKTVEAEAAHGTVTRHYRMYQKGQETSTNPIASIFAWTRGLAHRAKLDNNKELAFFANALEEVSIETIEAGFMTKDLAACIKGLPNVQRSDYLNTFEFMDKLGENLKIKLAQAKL
Pf Dd2 growth = blocks growth of Plasmodium falciparum Dd2 parasites; P. falciparum Dd2 growth, SYBR Green, 72 h; active compounds read low; AID 1159554; 94,000 compounds, 2.3% hits; activity change, % at 10 µM; in the data active = activity change below about -80%; inconclusive = no clear call, values can overlap the other calls
T cruzi growth-1 = blocks T. cruzi growth in NIH3T3 culture | inhibition, % at 8.34 µM | 77,000 compounds, 5.9% hits | T. cruzi beta-gal in NIH3T3, GalScreen luminescence, 90 h;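 active = mean inhibition above about 93%, with at least 55% of replicates each passing it, limit read from the data, passing the limit was not always enough; inconclusive = only one of those two conditions holds; inactive = neither condition holds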
T cruzi growth-2 = blocks T. cruzi growth in NIH3T3 host cells; AID 651739; 5,600 compounds, 72% hits; inhibition, % at 8.35 µM; shares compounds with T cruzi growth-1; T. cruzi beta-gal in NIH3T3, GalScreen luminescence, 90 h;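 active = mean replicate inhibition above about 95% and at least 55% of replicates individually reaching it, limit read from the data; inconclusive = only one of the two criteria is met; inactive = neither criterion is met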
T cruzi growth-3 = Trypanosoma cruzi proliferation inhibition | shares compounds with T cruzi growth-1 | T. cruzi beta-gal in NIH3T3, GalScreen luminescence, 90 h | inhibition, % at 2.09 µM | 5,600 compounds, 21% hits;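 active = mean inhibition above about 95%, with at least 55% of replicates also reaching it, limit read from the data; inconclusive = meets just one of the two conditions; inactive = meets neither condition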;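 note: plate controls were neutral control median for no effect and positive control median for full effect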
NIH3T3 tox = cytotoxicity in mouse NIH/3T3 fibroblasts; NIH/3T3 viability, CellTiter-Glo ATP luminescence, 90 h; shares compounds with T cruzi growth-1; cytotoxicity (signal decrease), % at 8.35 µM; 5,600 compounds, 14% hits; AID 651742;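 active = mean signal decrease across replicates above about 35% based on untreated-well scatter, with enough replicates individually passing, limit read from the data; inconclusive = no rule stated though some were filed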;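 note: 0% = median of neutral control wells and 100% = median of positive control wells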
3T3 cytotox 2 = cytotoxicity in mouse NIH/3T3 fibroblasts; shares compounds with T cruzi growth-1; NIH/3T3 viability, CellTiter-Glo ATP luminescence, 90 h; inhibition, % at 24.9 µM; 5,600 compounds, 56% hits;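 active = mean loss of cell viability signal at or above a set limit, and enough replicates individually reaching it; inconclusive = meets only the mean limit or only the replicate share; inactive = meets neither condition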;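 note: 0% = median of neutral control wells and 100% = median of positive control wells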
Active calls of the source: *; ? = inconclusive; . = no result given; ! = a repeat was not active.

SMILES	GASC1 inh	IDH1 mut inh	Pf Dd2 growth	T cruzi growth-1	T cruzi growth-2	T cruzi growth-3	NIH3T3 tox	3T3 cytotox 2
COc1ccccc1C#Cc1ccc2c(c1)O[C@H](CN(C)Cc1ccncc1)[C@@H](C)CN([C@H](C)CO)S2(=O)=O	13	0	-60	123*	97*	102*	11	71*
CCCC#Cc1ccc2c(c1)O[C@@H](CN(C)C(=O)c1ccccc1)[C@H](C)CN([C@@H](C)CO)S2(=O)=O	0	0	-58	96*	102*	73	32	62*
C[C@@H]1CCCCO[C@@H](CN(C)Cc2ccc(C(F)(F)F)cc2)[C@H](C)CN([C@H](C)CO)C(=O)c2cc(NC(=O)c3ccncc3)ccc2O1	-1	-4	-72	109*	103*	56	13	103*
C[C@H]1CCCCO[C@H](CN(C)Cc2ccc(C(F)(F)F)cc2)[C@@H](C)CN([C@@H](C)CO)C(=O)c2cc(NS(=O)(=O)c3ccccc3)ccc2O1	0	.	-36	?	91	97*	3	104*
C[C@H]1CN([C@@H](C)CO)C(=O)c2cc(NC(=O)Nc3ccc(C(F)(F)F)cc3)ccc2O[C@@H]1CN(C)Cc1ccc(-c2ccccc2)cc1	3	.	2	113*	108*	40	3	104*
COc1ccccc1-c1ccc2c(c1)O[C@H](CN(C)C(=O)c1ccncc1)[C@H](C)CN([C@H](C)CO)S2(=O)=O	2	2	4	55	.	.	.	.
COc1ccc(Cl)cc1NC(=O)CN1C(=O)c2ccccc2S1(=O)=O	.	0	.	.	.	.	.	.
O=C(O)[C@H]1[C@H](CO)[C@H]2Cn3c(ccc(/C=C/c4ccccc4)c3=O)[C@H]2N1Cc1ccc2c(c1)OCO2	13	.	.	127*	88	65	30	63*
C[C@@H]1CN([C@H](C)CO)C(=O)Cc2cc(NS(=O)(=O)c3cccs3)ccc2O[C@@H]1CN(C)S(=O)(=O)c1cccs1	1	-1	-16	44	.	.	.	.
O=C(O)CC/C=C/CC1COC(c2ccccc2Cl)OC1c1ccccc1O (centres undefined)	.	1	.	.	.	.	.	.
CNC[C@H]1Oc2cc(C#CCC3CCCC3)ccc2S(=O)(=O)N([C@@H](C)CO)C[C@@H]1C	-2	0	-66	?	-27	-20	-2	-6
Cc1ccc(-c2ccc3c(c2)O[C@@H](CN(C)C(=O)C2CCCCC2)[C@@H](C)CN([C@@H](C)CO)S3(=O)=O)cc1	-3	-2	-67	125*	100*	93	22	106*
COc1ccc(NC(=S)N2CCN(Cc3c(C)nn(C)c3C)CC2)cc1OC	.	-1	.	.	.	.	.	.
N#Cc1cccc(-c2ccc3c(c2)[C@H]2[C@H](CCN2S(=O)(=O)c2ccccc2F)[C@H](CO)N3)c1	0	.	15	110*	94	82	47*	74*
O=C(Nc1ccc(Cl)cc1)NC(Cc1ccccc1)C(=O)O (centres undefined)	.	0	.	.	.	.	.	.
Cc1cccc(S(=O)(=O)N2CCCCN3[C@@H](CO)[C@H](c4ccc(C#C[C@@H](C)O)cc4)[C@@H]3C2)c1	0	.	-25	82	.	.	.	.
COc1cccc(C#Cc2ccc([C@@H]3[C@H](C#N)N(C(=O)C4CCCC4)[C@H]3CO)cc2)c1	-2	.	-60	.	.	.	.	.
C[C@@H]1CN([C@@H](C)CO)C(=O)c2cc(N(C)C)ccc2O[C@@H](C)CCCCO[C@@H]1CN(C)Cc1ccc2c(c1)OCO2	4	.	-30	101*!	?	-25	0	11
C[C@@H]1CCCCO[C@@H](CN(C)C(=O)NC2CCCCC2)[C@H](C)CN([C@@H](C)CO)C(=O)c2cc(NC(=O)Nc3ccccc3)ccc2O1	0	0	-18	5	.	.	.	.
N#C[C@H]1[C@@H](c2ccc(C3=CCCCC3)cc2)[C@H](CO)N1C(=O)NC1CCCC1	2	.	15	.	.	.	.	.
COc1cccc(S(=O)(=O)Nc2ccc3c(c2)[C@@H]2C[C@@H](CC(=O)NCc4ccc(Cl)cc4)O[C@@H](CO)[C@@H]2O3)c1	3	0	-40	78	.	.	.	.
C[C@H]1CCCCO[C@@H](CN(C)C(=O)Nc2ccccc2)[C@@H](C)CN([C@@H](C)CO)C(=O)c2cc(NC(=O)Nc3ccc4c(c3)OCO4)ccc2O1	1	1	1	123*	113*	60	8	-2
CC(C)NC(=O)N1[C@@H](CO)[C@@H](c2ccccc2)C12CN(Cc1ccccc1)C2	-2	.	-51	.	.	.	.	.
CCCC#Cc1ccc([C@@H]2[C@@H](C#N)N(C(=O)C3CCCCC3)[C@@H]2CO)cc1	0	.	9	103*	100*	91	2	14
COc1ccc(C#Cc2ccc3c(c2)[C@H]2[C@H](CCN2C(=O)C2CCCCC2)[C@H](CO)N3)cc1	-1	.	-37	83	.	.	.	.
SMILES	GASC1 inh	IDH1 mut inh	Pf Dd2 growth	T cruzi growth-1	T cruzi growth-2	T cruzi growth-3	NIH3T3 tox	3T3 cytotox 2
Cc1ccc(OCC(=O)Nc2cccc(-c3nc4cc(Cl)ccc4o3)c2C)cc1C	.	0	.	.	.	.	.	.
C[C@H](CO)N1C[C@H](C)[C@@H](CN(C)CC2CCCCC2)Oc2c(NC(=O)c3ccc(-c4nccs4)cc3)cccc2C1=O	4	.	-52	60	.	.	.	.
O=C(C[C@@H]1C[C@H]2c3cc(NS(=O)(=O)c4ccc(F)cc4)ccc3O[C@H]2[C@H](CO)O1)NCc1ccccc1	-3	0	-2	-76	.	.	.	.
C[C@H](CO)N1C[C@H](C)[C@@H](CN(C)C(=O)Nc2ccc3c(c2)OCO3)Oc2cc(C3=CCCC3)ccc2S1(=O)=O	0	0	-47	114*	96*	45	-1	17
C[C@H]1CN([C@@H](C)CO)C(=O)c2cccc(NC(=O)CCCCCC(=O)Nc3ccccc3N)c2O[C@@H]1CN(C)C(=O)Nc1ccc(F)cc1	-1	0	-49	.	.	.	.	.
OC[C@@H]1[C@H](c2ccc(-c3ccc(F)cc3)cc2)[C@@H]2CN(CCC(F)(F)F)CCCCN12	-1	.	2	?	105*	95	40*	105*
C[C@@H]1CCCCO[C@H](CN(C)Cc2ccc(C(F)(F)F)cc2)[C@@H](C)CN([C@@H](C)CO)C(=O)c2cc(NC(=O)Nc3ccc(C(F)(F)F)cc3)ccc2O1	0	.	-65	83	.	.	.	.
O=C(N/N=C/c1ccc(Br)cc1)c1ccccn1	.	0	.	.	.	.	.	.

Assay outcomes (PubChem)
